Where only a bound is given, the exact number is not on record here.

Data set [1] in a line: Half life in potato dextrose agar medium. The class given is physicochemical.
For data set [2], the system named is Plenodomus lingam. Description: Antifungal activity against Leptosphaeria maculans assessed as mycelial radial growth inhibition on potato dextrose agar at 0.20 mM relative to control. It counts as functional. An outline of the steps:
(§1)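 Mycelial radial growth on PDA. L. maculans isolates BJ-125 or UAMH-9410 were grown on V8 agar for 14 days at 23 °C under constant light. Wells with PDA containing test compound (0.50, 0.20 or 0.10 mM) or control, each with 1% CH3CN, were inoculated centrally with inverted 4 mm plugs from 7-day-old V8 plates. Growth after 5 days under constant light gave % inhibition = 100 − (amended/control growth × 100); ± SD.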

In data set [3] the test system is Plenodomus lingam. Description: Antifungal activity against Leptosphaeria maculans assessed as mycelial radial growth inhibition on potato dextrose agar at 0.10 mM relative to control. It counts as functional. An outline of the steps: as §1
Data set [4] concerns Plenodomus lingam. Description: Antifungal activity against Leptosphaeria maculans assessed as mycelial radial growth inhibition on potato dextrose agar at 0.50 mM relative to control. It counts as functional. An outline of the steps:
as §1

The nature of data set [5]: Half life in water. The class given is physicochemical.
Data set [6] is described as follows: Half life in Leptosphaeria maculans. Conditions: plenodomus lingam. The class given is ADME, organism-based. An outline of the steps:
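Minimal medium inoculated with L. maculans BJ-125 spores was shaken at 120 rpm and 23 °C under constant light. After 2 days, compound was added in CH3CN (0.10 mM final); uninoculated medium served as control. Samples were taken immediately and at intervals up to 72–96 h, then frozen or extracted with EtOAc. Extracts were concentrated, taken up in CH3CN and analysed by HPLC.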

By half-life is commonly meant how long it takes for the measured level to halve. Read a low half-life as rapid decline. One may read the inhibition as the share of the control response that was lost under treatment. In the case of `C=CCNC(=O)SCc1c[nH]c2ccccc12` [BRUSSALEXIN A], the results for the half-life in data set [1] and in data set [5] were 15 h and 48 h, respectively. Also, in the data set with Plenodomus lingam [2], the inhibition at 200 µM was 25%. Also, in the data set on Plenodomus lingam [3], the inhibition at 100 µM amounted to 7%. In addition, in the data set with Plenodomus lingam [4], the inhibition at 500 µM was 43%.

Consider `CON1c2ccccc2C(O)C12CN=C(SC)S2` (mixture of isomers) [DIHYDROERUCALEXIN], for which the inhibition at 200 µM in the data set on Plenodomus lingam [2] was 13%. Moreover, the inhibition at 100 µM in the data set with Plenodomus lingam [3] amounted to 7%. Also, the inhibition at 500 µM in the data set on Plenodomus lingam [4] came out at 23%.

Consider `OCc1c[nH]c2ccccc12` [INDOLE-3-CARBINOL], for which the inhibition at 200 µM in the data set with Plenodomus lingam [2] stood at 27%. Further, the inhibition at 100 µM with Plenodomus lingam [3] came out at 19%. In addition, the inhibition at 500 µM with Plenodomus lingam [4] was found to be 52%. For the same compound, in data set [5], the half-life was over 72 h.

Turning to `CON1c2ccccc2C(=O)C12CN=C(SC)S2` (racemic) [RAC-ERUCALEXIN], in the data set on Plenodomus lingam [2], the inhibition at 200 µM was 17%. Moreover, the inhibition at 100 µM in the data set with Plenodomus lingam [3] stood at 6%. In addition, the inhibition at 500 µM in the data set with Plenodomus lingam [4] is 40%. Besides, in data set [6], the half-life was under 6 h.

For `COc1cccc2[nH]cc(N=C=S)c12` [RAPALEXIN A], the inhibition at 200 µM in the data set on Plenodomus lingam [2] stood at 53%. Further, the inhibition at 100 µM with Plenodomus lingam [3] was determined as 21%. In addition, the inhibition at 500 µM in the data set with Plenodomus lingam [4] was 100%.

As for `CNC(=S)SCc1c[nH]c2ccccc12`, the half-life in data set [1] was 24 h; in data set [5] it was 20 h. Moreover, the inhibition at 200 µM in the data set on Plenodomus lingam [2] was 35%. Besides, in the data set with Plenodomus lingam [3], the inhibition at 100 µM is 17%. Also, the inhibition at 500 µM in the data set on Plenodomus lingam [4] worked out at 61%.

Source of the values: ChEMBL document CHEMBL3045815, “The cruciferous phytoalexins rapalexin A, brussalexin A and erucalexin: chemistry and metabolism in Leptosphaeria maculans” (Bioorg Med Chem, 2012).
